ChEMBL document CHEMBL2417469, “Synthesis of novel analogs of 2-pyrazoline obtained from [(7-chloroquinolin-4-yl)amino]chalcones and hydrazine as potential antitumor and antimalarial agents” (Eur J Med Chem, 2013)

Legend:
Assay type in all cases: functional
786-0 = assay: Cytotoxicity against human 786-0 cells after 48 hrs by SRB assay; settings: 786-0, 48 h
Summary of the method: (§1)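 NCI 60-cell-line screen. Cells preincubated 24 h at 37 °C, 5% CO2; time-zero plates TCA-fixed. Compounds dissolved in DMSO and tested at five concentrations (100, 10, 1.0, 0.1, 0.01 µM) for 48 h continuous exposure. Adherent cells fixed with cold TCA (10% final), then SRB stained; absorbance at 515 nm. GI50, TGI and LC50 calculated from growth relative to time-zero and untreated controls.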

SK-MEL-28 = assay: Cytotoxicity against human SK-MEL-28 cells after 48 hrs by SRB assay; settings: SK-MEL-28, 48 h; for CC50: read-out: LC50 (the source's name); summary of the method: as §1
SK-MEL-5 = assay: Cytotoxicity against human SK-MEL-5 cells after 48 hrs by SRB assay; settings: SK-MEL-5, 48 h; summary of the method: as §1
UO-31 = assay: Cytotoxicity against human UO31 cells after 48 hrs by SRB assay; settings: UO-31, 48 h
Summary of the method: (§2)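 NCI 60-cell screen. Cells grew 24 h (37 °C, 5% CO2) before compound was added. Compounds were in DMSO and diluted in medium with gentamicin, then tested at five levels (100, 10, 1.0, 0.1, 0.01 µM) with 48 h continuous exposure. Adherent cells were fixed with TCA (10% final) and stained with 0.4% SRB, absorbance read at 515 nm. A time-zero plate was included. LC50 is the concentration giving 50% loss of protein relative to time zero.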

M14 = assay: Cytotoxicity against human M14 cells after 48 hrs by SRB assay; settings: M14, 48 h; for CC50: read-out: LC50 (the source's name); summary of the method: as §1
RPMI-8226 = assay: Cytotoxicity against human RPMI8226 cells after 48 hrs by SRB assay; settings: RPMI-8226, 48 h; summary of the method: as §1
UACC-62 = assay: Cytotoxicity against human UACC62 cells after 48 hrs by SRB assay; settings: UACC-62, 48 h; for CC50: read-out: LC50 (the source's name); summary of the method: as §2
SF-295 = assay: Cytotoxicity against human SF295 cells after 48 hrs by SRB assay; settings: SF-295, 48 h; summary of the method: as §1
SN12C = assay: Cytotoxicity against human SN12C cells after 48 hrs by SRB assay; summary of the method: as §1
MDA-MB-435 = assay: Cytotoxicity against human MDA-MB-435 cells after 48 hrs by SRB assay; settings: MDA-MB-435, 48 h; summary of the method: as §1
TK-10 = assay: Cytotoxicity against human TK10 cells after 48 hrs by SRB assay; settings: TK-10, 48 h; summary of the method: as §2
T47D = assay: Cytotoxicity against human T47D cells after 48 hrs by SRB assay; summary of the method: as §2
CCRF-CEM = assay: Cytotoxicity against human CCRF-CEM cells after 48 hrs by SRB assay; summary of the method: as §1
SNB-75 = assay: Cytotoxicity against human SNB75 cells after 48 hrs by SRB assay; settings: SNB-75, 48 h; summary of the method: as §2
HCT-116 = assay: Cytotoxicity against human HCT116 cells after 48 hrs by SRB assay; settings: HCT-116, 48 h; summary of the method: as §1
OVCAR-4 = assay: Cytotoxicity against human OVCAR4 cells after 48 hrs by SRB assay; settings: OVCAR-4, 48 h; summary of the method: as §1
LOX IMVI = assay: Cytotoxicity against human LOXIMVI cells after 48 hrs by SRB assay; summary of the method: as §1
A498 = assay: Cytotoxicity against human A498 cells after 48 hrs by SRB assay; settings: A498, 48 h; for CC50: read-out: LC50 (the source's name); summary of the method: as §1
HOP-62 = assay: Cytotoxicity against human HOP62 cells after 48 hrs by SRB assay; settings: HOP-62, 48 h; summary of the method: as §1
KM12 = assay: Cytotoxicity against human KM12 cells after 48 hrs by SRB assay; settings: KM12, 48 h; summary of the method: as §1
Malme-3M = assay: Cytotoxicity against human MALME-3M cells after 48 hrs by SRB assay; summary of the method: as §1
NCI-H23 = assay: Cytotoxicity against human NCI-H23 cells after 48 hrs by SRB assay; settings: NCI-H23, 48 h; for CC50: read-out: LC50 (the source's name); summary of the method: as §1
NCI-H226 = assay: Cytotoxicity against human NCI-H226 cells after 48 hrs by SRB assay; settings: NCI-H226, 48 h; summary of the method: as §1
A549 = assay: Cytotoxicity against human A549/ATCC cells after 48 hrs by SRB assay; settings: A549, 48 h; for CC50: read-out: LC50 (the source's name); summary of the method: as §1
PC-3 = assay: Cytotoxicity against human PC3 cells after 48 hrs by SRB assay; settings: PC-3, 48 h; summary of the method: as §1
MDA-MB-231 = assay: Cytotoxicity against human MDA-MB-231 cells after 48 hrs by SRB assay; settings: MDA-MB-231, 48 h; summary of the method: as §1
MOLT-4 = assay: Cytotoxicity against human MOLT4 cells after 48 hrs by SRB assay; settings: MOLT-4, 48 h; summary of the method: as §1
COLO 205 = assay: Cytotoxicity against human COLO205 cells after 48 hrs by SRB assay; settings: COLO 205, 48 h; summary of the method: as §1
UACC-257 = assay: Cytotoxicity against human UACC257 cells after 48 hrs by SRB assay; settings: UACC-257, 48 h; summary of the method: as §2
DU-145 = assay: Cytotoxicity against human DU145 cells after 48 hrs by SRB assay; settings: DU-145, 48 h; summary of the method: as §1
OVCAR-3 = assay: Cytotoxicity against human OVCAR3 cells after 48 hrs by SRB assay; settings: OVCAR-3, 48 h; summary of the method: as §1
SNB-19 = assay: Cytotoxicity against human SNB19 cells after 48 hrs by SRB assay; settings: SNB-19, 48 h; summary of the method: as §2
HOP-92 = assay: Cytotoxicity against human HOP92 cells after 48 hrs by SRB assay; settings: HOP-92, 48 h; summary of the method: as §1
HCC 2998 = assay: Cytotoxicity against human HCC2998 cells after 48 hrs by SRB assay; settings: HCC 2998, 48 h; summary of the method: as §1
NCI-H522 = assay: Cytotoxicity against human NCI-H522 cells after 48 hrs by SRB assay; settings: NCI-H522, 48 h; summary of the method: as §1

With `COc1ccc(C2CC(c3ccc(Nc4ccnc5cc(Cl)ccc45)cc3)=NN2C=O)cc1` (stereo not drawn) the GI50 (786-0) was 32000 nM, the LC50 (786-0) was > 100000 nM and the GI50 (SK-MEL-28) was 20900 nM. The CC50 (SK-MEL-28) was > 100000 nM, the GI50 (SK-MEL-5) was 620 nM and the LC50 (concentration killing 50% of cells present at time zero) (SK-MEL-5) was > 100000 nM. The GI50 (UO-31) was 19700 nM, the LC50 (UO-31) was > 100000 nM and the GI50 (M14) was 7670 nM. For the same molecule, the CC50 (M14) was > 100000 nM, the GI50 (RPMI-8226) was 2710 nM and the LC50 (concentration killing 50% of cells) (RPMI-8226) was > 100000 nM. The GI50 (UACC-62) was 5990 nM, the CC50 (UACC-62) was > 100000 nM and the GI50 (SF-295) was 24800 nM. The LC50 (SF-295) was > 100000 nM, the GI50 (SN12C) was 12600 nM and the LC50 (50% net cell kill relative to time zero) (SN12C) was > 100000 nM. For the same molecule, the GI50 (MDA-MB-435) was 1720 nM, the LC50 (MDA-MB-435) was > 100000 nM and the GI50 (TK-10) was 20900 nM. For the same molecule, the LC50 (concentration giving 50% cell loss vs time zero) (TK-10) was > 100000 nM, the GI50 (T47D) was 1380 nM and the LC50 (concentration giving 50% cell kill relative to time zero) (T47D) was > 100000 nM. For the same molecule, the GI50 (CCRF-CEM) was 2710 nM, the LC50 (concentration killing 50% of cells relative to time zero) (CCRF-CEM) was > 100000 nM and the GI50 (SNB-75) was > 100000 nM. For the same molecule, the LC50 (50% net cell kill) (SNB-75) was > 100000 nM, the GI50 (HCT-116) was 9970 nM and the LC50 (HCT-116) was > 100000 nM. For the same molecule, the GI50 (OVCAR-4) was 13400 nM, the LC50 (OVCAR-4) was > 100000 nM and the GI50 (LOX IMVI) was 2320 nM. The LC50 (LOX IMVI) was > 100000 nM, the GI50 (A498) was > 100000 nM and the CC50 (A498) was > 100000 nM. The GI50 (HOP-62) was 43700 nM, the LC50 (50% lethal concentration) (HOP-62) was > 100000 nM and the GI50 (KM12) was 16500 nM. For the same molecule, the LC50 (concentration killing 50% of cells) (KM12) was > 100000 nM, the LC50 (Malme-3M) was > 100000 nM and the GI50 (NCI-H23) was 5060 nM. For the same molecule, the CC50 (NCI-H23) was > 100000 nM, the GI50 (NCI-H226) was > 100000 nM and the LC50 (50% lethal concentration) (NCI-H226) was > 100000 nM. The GI50 (A549) was 50300 nM, the CC50 (A549) was > 100000 nM and the GI50 (PC-3) was 9430 nM. For the same molecule, the LC50 (PC-3) was > 100000 nM, the GI50 (MDA-MB-231) was 20100 nM and the LC50 (concentration killing 50% of cells present at time zero) (MDA-MB-231) was > 100000 nM. The GI50 (MOLT-4) was 2540 nM, the LC50 (MOLT-4) was > 100000 nM and the GI50 (COLO 205) was 3560 nM. For the same molecule, the LC50 (COLO 205) was > 100000 nM, the GI50 (UACC-257) was 4390 nM and the LC50 (UACC-257) was > 100000 nM. For the same molecule, the GI50 (DU-145) was 38000 nM, the LC50 (concentration killing 50% of cells) (DU-145) was > 100000 nM and the GI50 (OVCAR-3) was 14500 nM. The LC50 (OVCAR-3) was > 100000 nM, the GI50 (SNB-19) was 5650 nM and the LC50 (SNB-19) was > 100000 nM. The LC50 (concentration killing 50% of cells) (HOP-92) was > 100000 nM, the GI50 (HCC 2998) was 18100 nM and the LC50 (HCC 2998) was > 100000 nM.

`COc1cccc2c1C(=O)c1c(O)c3c(c(O)c1C2=O)C[C@@](O)(C(=O)CO)C[C@@H]3O[C@H]1C[C@H](N)[C@H](O)[C@H](C)O1` [DOXORUBICIN] showed a GI50 (786-0) of 130 nM, a GI50 (SK-MEL-28) of 210 nM and a CC50 (SK-MEL-28) of 15900 nM. The GI50 (SK-MEL-5) was 80 nM, the GI50 (UO-31) was 490 nM and the GI50 (M14) was 180 nM. It also gave a CC50 (M14) of 4050 nM, a GI50 (RPMI-8226) of 80 nM and a GI50 (UACC-62) of 120 nM. The CC50 (UACC-62) was 740 nM, the GI50 (SF-295) was 100 nM and the GI50 (SN12C) was 70 nM. For the same molecule, the GI50 (MDA-MB-435) was 250 nM, the GI50 (TK-10) was 180 nM and the GI50 (T47D) was 60 nM. The GI50 (NCI-H522) was 30 nM, the CC50 (NCI-H522; read-out: LC50 (the source's name)) was 2800 nM and the GI50 (CCRF-CEM) was 80 nM. It also gave a GI50 (SNB-75) of 70 nM, a GI50 (HCT-116) of 80 nM and a GI50 (OVCAR-4) of 370 nM. For the same molecule, the GI50 (LOX IMVI) was 70 nM, the GI50 (A498) was 100 nM and the CC50 (A498) was 1900 nM. The GI50 (HOP-62) was 70 nM, the GI50 (KM12) was 270 nM and the GI50 (Malme-3M) was 120 nM. For the same molecule, the GI50 (NCI-H23) was 150 nM, the CC50 (NCI-H23) was 13200 nM and the GI50 (NCI-H226) was 50 nM. The GI50 (A549) was 60 nM, the CC50 (A549) was 100000 nM and the GI50 (PC-3) was 320 nM. For the same molecule, the GI50 (MDA-MB-231) was 510 nM, the GI50 (MOLT-4) was 30 nM and the GI50 (COLO 205) was 180 nM. For the same molecule, the GI50 (UACC-257) was 140 nM, the GI50 (DU-145) was 110 nM and the GI50 (OVCAR-3) was 390 nM. It also gave a GI50 (SNB-19) of 40 nM, a GI50 (HOP-92) of 100 nM and a GI50 (HCC 2998) of 260 nM.
